# Published values collected from several papers.
# Compare with care: the assays were run in different laboratories.
# Effect on: microbial growth
Compound,organism,assay,test system,conditions,MIC
Clc1ccccc1-c1nc2ccccc2[nH]1,Aspergillus niger,,ATCC16404,,512 µg/mL
CN1CCNCC1,Lodderomyces parapsilosis,broth dilution,ATCC22019,48 h,> 31.3 µg/mL
O=c1[nH]c(NCc2ccc(Cl)c(Cl)c2)nc2ncn(CCCCCN3CCOCC3)c12,Bacteroides fragilis,agar dilution,,48 h,> 32 µg/mL
Cc1ccc(C)n1-c1ccc(-c2nnc(-c3cccc([N+](=O)[O-])c3)[nH]2)cc1,Aspergillus niger,broth dilution,ATCC6275,,31.2 µg/mL
C[C@@H]1[C@H](O)[C@@H](C)/C=C/C=C/C=C/C=C/C=C/C=C/C=C/[C@H](O[C@@H]2O[C@H](C)[C@@H](O)[C@H](N)[C@@H]2O)C[C@@H]2O[C@](O)(C[C@@H](O)C[C@@H](O)[C@H](O)CC[C@@H](O)C[C@@H](O)CC(=O)O[C@H]1C)C[C@H](O)[C@H]2C(=O)O,Lodderomyces parapsilosis,broth dilution,,,0.5 to 1 µg/mL
CCCCCCCCCCCCCCN1CCN(CC(O)(Cn2cncn2)c2ccc(F)cc2F)CC1 (stereo not drawn),Lodderomyces parapsilosis,broth dilution,ATCC22019,48 h,> 31.3 µg/mL
Clc1ccc(-c2nc3ccccc3[nH]2)cc1Cl,Aspergillus niger,,ATCC16404,,256 µg/mL
Cc1cc(C)n(C(=O)c2ccc(-n3c(C)ccc3C)cc2)n1,Aspergillus niger,broth dilution,ATCC6275,,> 500 µg/mL
CCCCCCCCCN1CCNCC1,Lodderomyces parapsilosis,broth dilution,ATCC22019,48 h,> 31.3 µg/mL
CC[C@@H]([C@H](C)O)n1ncn(-c2ccc(N3CCN(c4ccc(OC[C@@H]5CO[C@@](Cn6cncn6)(c6ccc(F)cc6F)C5)cc4)CC3)cc2)c1=O,Aspergillus brasiliensis,,ATCC16404,72 h,< 0.3 µM
CC1=NN(CNc2ccccc2[N+](=O)[O-])C(=O)C1=NNn1c(-c2ccccc2)nc2ccccc2c1=O,Aspergillus niger,broth dilution,,,50.4 µM
CCCCCCCCCCCCCN1CCN(CC(O)(Cn2cncn2)c2ccc(F)cc2F)CC1 (stereo not drawn),Lodderomyces parapsilosis,broth dilution,ATCC22019,48 h,< 0.24 µg/mL
Cc1ccc2nc(-c3cccc(O)c3)[nH]c2c1,Aspergillus niger,,ATCC16404,,128 µg/mL
CCCCCCCCCCCCN1CCNCC1,Lodderomyces parapsilosis,,ATCC22019,,1.95 µg/mL
c1ccc2c(-c3nc4ccccc4[nH]3)c3ccccc3cc2c1,Aspergillus niger,,ATCC16404,,256 µg/mL
CCCCCCCCN1CCNCC1,Lodderomyces parapsilosis,broth dilution,ATCC22019,48 h,> 31.3 µg/mL
CC1=NN(CNc2ccc(O)cc2)C(=O)C1=NNn1c(-c2ccccc2)nc2ccccc2c1=O,Aspergillus niger,broth dilution,,,107 µM
Cc1ccc(C)n1-c1ccc(-c2nnc(-c3c(Cl)cccc3Cl)[nH]2)cc1,Aspergillus niger,broth dilution,ATCC6275,,2 µg/mL
Cc1ccc2nc(-c3ccc([N+](=O)[O-])cc3)n(Cc3ccc(Cl)cc3)c2c1,Aspergillus niger,,ATCC16404,,64 µg/mL
O=C(c1cc(O)c(O)c(O)c1)c1cc2ccccc2o1,Lodderomyces parapsilosis,broth dilution,,,16 µg/mL
O=[N+]([O-])c1ccc(-c2nc3ccccc3n2Cc2ccccc2)cc1,Aspergillus niger,,ATCC16404,,64 µg/mL
Cc1ccc(C)n1-c1ccc(-c2nnc(-c3ccccc3[N+](=O)[O-])[nH]2)cc1,Aspergillus niger,broth dilution,ATCC6275,,31.2 µg/mL
C=CCn1c(-c2ccc([N+](=O)[O-])cc2)nc2ccccc21,Aspergillus niger,,ATCC16404,,256 µg/mL
CCCCCCCCCCCN1CCNCC1,Lodderomyces parapsilosis,broth dilution,ATCC22019,48 h,7.8 µg/mL
Cc1ccc2nc(-c3ccccc3O)[nH]c2c1,Aspergillus niger,,ATCC16404,,512 µg/mL
CCCCCCCCN1CCN(CC(O)(Cn2cncn2)c2ccc(F)cc2F)CC1 (stereo not drawn),Lodderomyces parapsilosis,broth dilution,ATCC22019,48 h,0.03 µg/mL
CCOCCn1cnc2nc(NCc3ccc(Cl)c(Cl)c3)[nH]c(=O)c21,Bacteroides fragilis,agar dilution,,48 h,> 32 µg/mL
